Data published in ChEMBL document CHEMBL1122878, “New antihistaminic N-heterocyclic 4-piperidinamines. 3. Synthesis and antihistaminic activity of N-(4-piperidinyl)-3H-imidazo[4,5-b]pyridin-2-amines” (1985).

Columns and labels:
Format in all cases: functional
Rattus norvegicus [1] = assay: In vivo antihistaminic activity after 2 hours of oral administration using 48/80 lethality test in rat.
How it was run: (§1)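 Male inbred Wistar rats, 230–270 g, starved overnight, housed at 21 ± 1 °C and 65 ± 5% RH. Protection was survival at 4 h. ED50 by Finney from five rats per dose, at least three doses in a geometric series 0.0025–40 mg/kg.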

Rattus norvegicus [2] = assay: In vivo antihistaminic activity after 1 hour of subcutaneous administration using 48/80 lethality test in rat.; details: sc; how it was run: as §1
Cavia porcellus [3] = assay: In vivo antihistaminic activity after 24 hr of oral administration using histamine lethality test in guinea pig
How it was run: (§2)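 Male albino guinea pigs, 280–360 g. Compound given orally in twofold dose increments 3, 24, 48 or 96 h before an iv challenge with histamine dihydrochloride at 1.25 mg/kg. Protection was survival at 1 h. PD50 with confidence limits by Finney, using 4–6 animals per dose and time point, at least three doses from a geometric series 0.0025–5.0 mg/kg.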

Cavia porcellus [4] = assay: In vivo antihistaminic activity after 48 hr of oral administration using histamine lethality test in guinea pig; how it was run: as §2
Cavia porcellus [5] = assay: In vivo antihistaminic activity after 96 hr of oral administration using histamine lethality test in guinea pig; how it was run: as §2
Cavia porcellus [6] = assay: In vivo antihistaminic activity after 3 hr of oral administration using histamine lethality test in guinea pig; how it was run: as §2
Cavia porcellus [7] = assay: In vivo antihistaminic activity after 24 hr of oral administration using histamine lethality test in guinea pig.; how it was run: as §2
Cavia porcellus [8] = assay: In vivo antihistaminic activity after 3 hr of oral administration using histamine lethality test in guinea pig.; how it was run: as §2
Cavia porcellus [9] = assay: In vivo antihistaminic activity after 48 hr of oral administration using histamine lethality test in guinea pig.; how it was run: as §2

SMILES	ED50 (Rattus norvegicus [1]) [mg/kg]	ED50 (Rattus norvegicus [2]) [mg/kg]	also measured
O=C(CCCN1CCC(Nc2nc3cccnc3n2Cc2ccccc2)CC1)c1ccc(F)cc1	1.25	0.31	–
Fc1ccc(Cn2c(NC3CCN(CCCC(c4ccc(F)cc4)c4ccc(F)cc4)CC3)nc3cccnc32)cc1	–	> 2.5	–
c1ccc(Cn2c(NC3CCN(CCC(c4ccccc4)c4ccccc4)CC3)nc3cccnc32)cc1	–	> 2.5	–
C=CCN1CCC(Nc2nc3cccnc3n2Cc2ccccc2)CC1	> 2.5	0.31	–
Fc1ccc(Cn2c(NC3CCN(CCc4ccccn4)CC3)nc3cccnc32)cc1	0.31	0.04	–
CN(C)C(=O)C(CCN1CCC(Nc2nc3cccnc3n2Cc2ccccc2)CC1)(c1ccccc1)c1ccccc1	–	> 2.5	–
Fc1ccc(OCCCN2CCC(Nc3nc4cccnc4n3Cc3ccccc3)CC2)cc1	1.25	1.25	–
O=C(NCCN1CCC(Nc2nc3cccnc3n2Cc2ccccc2)CC1)c1ccc(F)cc1	1.25	0.08	–
CN1CCC(Nc2nc3cccnc3n2Cc2ccc(F)cc2)CC1	> 2.5	0.08	–
c1ccc(Cn2c(NC3CCN(CCN4CCOCC4)CC3)nc3cccnc32)cc1	2.5	0.63	–
OC(COc1ccccc1)CN1CCC(Nc2nc3cccnc3n2Cc2ccccc2)CC1 (stereo not drawn)	0.63	0.16	–
COc1ccc(CCN2CCC(Nc3nc4cccnc4n3Cc3ccccc3)CC2)cc1	0.31	0.16	–
Fc1ccc(Cn2c(NC3CCN(CCc4ccccc4)CC3)nc3cccnc32)cc1	> 2.5	0.31	–
Fc1ccc(Cn2c(NC3CCN(CCCOc4ccccc4)CC3)nc3cccnc32)cc1	0.31	0.31	–
COc1ccc(CCN2CCC(Nc3nc4ccccc4n3Cc3ccc(F)cc3)CC2)cc1 [ASTEMIZOLE]	0.11	0.11	ED50 (Cavia porcellus [3]): 0.07 mg/kg; ED50 (Cavia porcellus [4]): 0.04 mg/kg; ED50 (Cavia porcellus [5]): 0.19 mg/kg; ED50 (Cavia porcellus [6]): 0.33 mg/kg
Fc1ccc(Cn2c(NC3CCN(CCc4cccs4)CC3)nc3cccnc32)cc1	> 2.5	0.16	–
Cc1cccc(C)c1NC(=O)CN1CCC(Nc2nc3cccnc3n2Cc2ccccc2)CC1	–	> 2.5	–
c1ccc(CCN2CCC(Nc3nc4cccnc4n3Cc3ccccc3)CC2)cc1	> 2.5	0.08	–
CC(C)N1CCC(Nc2nc3cccnc3n2Cc2ccccc2)CC1	> 2.5	0.63	–
CCCCN1CCC(Nc2nc3cccnc3n2Cc2ccccc2)CC1	> 2.5	0.16	–
c1ccc(Cn2c(NC3CCN(CCOc4ccccc4)CC3)nc3cccnc32)cc1	1.25	0.31	–
COc1ccc(CCN2CCC(Nc3nc4cccnc4n3Cc3ccc(F)cc3)CC2)cc1	0.16	0.31	ED50 (Cavia porcellus [7]): 0.12 mg/kg; ED50 (Cavia porcellus [8]): 0.16 mg/kg; ED50 (Cavia porcellus [9]): 0.25 mg/kg
Oc1nc2ccccc2n1CCCN1CCC(Nc2nc3cccnc3n2Cc2ccc(F)cc2)CC1	2.5	0.63	–
Fc1ccc(Cn2c(NC3CCN(C/C=C/c4ccccc4)CC3)nc3cccnc32)cc1	> 2.5	1.25	–
c1ccc(Cn2c(NC3CCN(CC4COc5ccccc5O4)CC3)nc3cccnc32)cc1 (stereo not drawn)	> 2.5	0.63	–
c1ccc(Cn2c(NC3CCN(C4CCCCC4)CC3)nc3cccnc32)cc1	> 2.5	0.63	–
CCn1nnn(CCN2CCC(Nc3nc4cccnc4n3Cc3ccc(F)cc3)CC2)c1=O	> 2.5	0.31	–
C(=C\c1ccccc1)/CN1CCC(Nc2nc3cccnc3n2Cc2ccccc2)CC1	1.25	1.25	–
CN1CCC(Nc2nc3cccnc3n2Cc2ccccc2)CC1	> 2.5	0.08	–
O=C(CCCN1CCC(Nc2nc3cccnc3n2Cc2ccc(F)cc2)CC1)c1ccc(F)cc1	1.25	0.04	–
